Results taken from publication PMC9279720 (Acta Pharmaceutica Sinica. B, 2021).

Assays:
HCMV ADCREGFP [1] = assay: HCMV replication assay; type: cell-based, Human cytomegalovirus (HCMV); conditions: for SI (selectivity index, CC50/EC50): CC50 (HFF) / EC50 (HCMV); for Antiviral activity/potency in words: concentrations up to 50 μmol/L
Cell viability assay = type: cell-based; conditions: human, HFF cells (no virus)
pUL89-C = target: T1, pUL89-C (Human cytomegalovirus, UniProt P16732); assay: In vitro pUL89-C endonuclease assay; type: biochemical, HCMV; conditions: read-out: Endonuclease inhibition (%) at 20 μmol/L
T1 sequence (P16732 418-674 limits assumed): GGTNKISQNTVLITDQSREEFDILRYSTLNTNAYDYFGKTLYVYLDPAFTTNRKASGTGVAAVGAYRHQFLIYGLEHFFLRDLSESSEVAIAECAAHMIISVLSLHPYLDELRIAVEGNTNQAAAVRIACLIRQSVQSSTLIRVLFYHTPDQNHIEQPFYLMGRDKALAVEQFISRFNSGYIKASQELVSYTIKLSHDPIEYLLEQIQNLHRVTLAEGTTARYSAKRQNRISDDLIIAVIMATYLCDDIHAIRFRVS

HFF cells = assay: Cell viability assay; type: cell-based; conditions: for Cytotoxicity in words: HFFs
HCMV ADCREGFP [2] = assay: Time of addition assay; type: cell-based, Human cytomegalovirus (HCMV); conditions: 5 × EC50, added at indicated times post infection
Outline: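 HFFs seeded at 1.75 × 10^4 cells/well, grown 24 h in DMEM/10% FBS/1% P/S, then inoculated at MOI 0.01. Cells were held in DMEM with 5% FBS, 1% P/S and 0.5% DMSO until compound was added. GFP intensity was read after lysis; triplicate-well means were normalized to DMSO.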

HCMV ADCREGFP [3] = assay: Compound withdrawal assay; type: cell-based, Human cytomegalovirus (HCMV); conditions: 5 × EC50, removed at indicated times, read at 168 h
Outline: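 HFFs in DMEM/5% FBS, inoculated with the virus at MOI 0.01 for 2 h before compound or 0.5% DMSO was added. At each withdrawal time, wells were washed twice in PBS and refed with 0.5% DMSO medium. Cells were lysed in Tris/DTT/Triton buffer and GFP read at ex/em 495/515 nm. Triplicate-well means.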

[4] = Plasma stability assay, human plasma; type: in vitro ADME; conditions: for half-life at 1 μmol/L: human, plasma, pH 7.4; for Plasma stability in words: species not told apart in the sentence (human and mouse in Table 3)
Outline: (§1)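 Test compound (1 μmol/L final) incubated at 37 °C in human or CD-1 mouse plasma diluted to 80% with 0.1 mol/L potassium phosphate, pH 7.4. Aliquots taken at time points up to […], quenched with acetonitrile/0.1% formic acid and centrifuged at 4 °C. Percent remaining and half-life determined by LC/MS/MS.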

[5] = Plasma stability assay, mouse plasma; type: in vitro ADME, mouse (CD-1); conditions: CD-1, mouse, pH 7.4
Outline: as §1

[6] = Microsomal stability assay, human liver microsomes; type: in vitro ADME; conditions: for half-life at 1 μmol/L: human, liver microsomes, pH 7.4; for Microsomal stability in words: species not told apart in the sentence (human and mouse in Table 3)
Outline: (§2)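 Test compound (1 μmol/L final) incubated at 37 °C with liver microsomes (human or CD-1 mouse; 0.5 mg/mL protein) and 1 mmol/L MgCl2 in 0.1 mol/L potassium phosphate, pH 7.4. Reaction started with NADPH (1 mmol/L final); a no-NADPH control and a verapamil positive control were run alongside. Samples taken up to 60 min and quenched in acetonitrile/0.1% formic acid. Half-life determined by LC/MS/MS.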

[7] = Microsomal stability assay, mouse liver microsomes; type: in vitro ADME; conditions: CD-1, mouse, pH 7.4
Outline: as §2

[8] = Parallel artificial membrane permeability assay; type: in vitro ADME; conditions: for Papp at 5 h, 2 μmol/L: PAMPA
Outline: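 Pre-coated lipid PAMPA plate system. Donor wells held test compound at 2 μmol/L in DPBS; acceptor wells held blank DPBS. Incubated 5 h at 25 °C without agitation. Donor and acceptor concentrations measured by LC/MS/MS. Pe calculated from an equilibrium-concentration equation (filter area 0.3 cm2). Compounds classed as high or low permeability at a cutoff of 1.5 × 10−6 cm/s.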

SMILES	SI (selectivity index, CC50/EC50) (HCMV ADCREGFP [1])	CC50 at 168 h (Cell viability assay) [µM]	inhibition at 20 µM (pUL89-C) [%]	other results
Nc1nc(O)c2ncn(COC(CO)CO)c2n1 [Compound 1, ganciclovir, reference compound]	>50	> 50	–	–
O=C(NCc1ccc(F)cc1)c1cn(Cc2ccc(F)cc2)cc(O)c1=O [Compound 8b]	8.2	6.4 ± 3.7	7	–
O=C(NCc1ccccc1)c1cn(Cc2ccc(F)cc2)cc(O)c1=O [Compound 8d]	4.7	7.1 ± 6.4	9	–
O=C(NCc1ccccc1F)c1cn(Cc2ccc(F)cc2)cc(O)c1=O [Compound 8e]	3.6	5.8 ± 2.1	6	–
O=C(NCc1cccc(F)c1)c1cn(Cc2ccc(F)cc2)cc(O)c1=O [Compound 8f]	4.0	3.9 ± 1.8	7	–
O=C(NCc1ccc(Cl)cc1F)c1cn(Cc2ccc(F)cc2)cc(O)c1=O [Compound 8k]	4.4	2.4 ± 0.07	14	–
O=C(NCc1ccc(F)c(Cl)c1)c1cn(Cc2ccc(F)cc2)cc(O)c1=O [Compound 8n]	6.3	3.9 ± 2.3	5	–
O=C(NCc1c(F)cccc1Cl)c1cn(Cc2ccc(F)cc2)cc(O)c1=O [Compound 8p]	–	–	5	viability at 168 h, 50 μmol/L (Cell viability assay): ~50%; Cytotoxicity in words (HFF cells): cytostatic but not a cytotoxic effect; Metabolic activity compared to DMSO (MTS assay) (HFF cells; across all compound concentrations 0.2–50 μmol/L): approximately 50%
O=C(NCc1ccc(Br)cc1F)c1cn(Cc2ccc(F)cc2)cc(O)c1=O [Compound 8q]	>41	> 25	9	–
N#Cc1ccc(CNC(=O)c2cn(Cc3ccc(F)cc3)cc(O)c2=O)c(F)c1 [Compound 8r]	>42	> 50	5	–
Cc1cc(CNC(=O)c2cn(Cc3ccc(F)cc3)cc(O)c2=O)ccc1F [Compound 8s]	10	10 ± 5.4	6	–
O=C(NCc1ccc(C(F)(F)F)cc1F)c1cn(Cc2ccc(F)cc2)cc(O)c1=O [Compound 8u]	>46	> 25	3	–
O=C(NCc1cc(F)c(F)cc1F)c1cn(Cc2ccc(F)cc2)cc(O)c1=O [Compound 8v]	8.1	5.7 ± 2	5	–
O=C(Nc1ccc(F)cc1)c1cn(Cc2ccc(F)cc2)cc(O)c1=O [Compound 9b]	6.4	5.6 ± 1.3	9	–
CC1(C)OB(c2ccc(NC(=O)c3cn(Cc4ccc(F)cc4)cc(O)c3=O)cc2)OC1(C)C [Compound 9c]	>17	> 50	7	Antiviral activity/potency in words (HCMV ADCREGFP [1]): decreased potency; Cytotoxicity in words (HFF cells): no cytotoxicity
CC(NC(=O)c1cn(Cc2ccc(F)cc2)cc(O)c1=O)c1ccc(F)cc1F (centres unmarked) [Compound 10]	>94	> 50	5	–
CN(Cc1ccc(F)cc1F)C(=O)c1cn(Cc2ccc(F)cc2)cc(O)c1=O [Compound 11]	8.6	12 ± 4.9	6	–
O=C(NCCc1ccc(F)cc1F)c1cn(Cc2ccc(F)cc2)cc(O)c1=O [Compound 12]	>116	> 50	10	Time of addition, result in words (HCMV ADCREGFP [2]): inhibit viral replication at a stage between when GCV and LTV are active; Compound withdrawal, result in words (HCMV ADCREGFP [3]): inhibit a step in viral replication between LTV and GCV; half-life at 1 μmol/L [4]: > 24 h; Plasma stability in words [4]: excellent; half-life at 1 μmol/L [5]: > 24 h; half-life at 1 μmol/L [6]: 0.668 ± 0.03 h; Microsomal stability in words [6]: good; half-life at 1 μmol/L [7]: 0.433 ± 0.0167 h; PAMPA permeability class [8]: high permeability; Papp at 5 h, 2 μmol/L [8]: 45 ± 9 nm/s
O=C(NCc1ccc(F)cc1F)c1cn(Cc2ccccc2)cc(O)c1=O [Compound 13]	>50	> 50	6	Time of addition, result in words (HCMV ADCREGFP [2]): active similar to, or possibly later than, LTV; Compound withdrawal, result in words (HCMV ADCREGFP [3]): viral replication recovered similarly to GCV; half-life at 1 μmol/L [4]: > 24 h; Plasma stability in words [4]: excellent; half-life at 1 μmol/L [5]: > 24 h; half-life at 1 μmol/L [6]: 1.7 ± 0.197 h; Microsomal stability in words [6]: good; half-life at 1 μmol/L [7]: 0.895 ± 0.00667 h; PAMPA permeability class [8]: high permeability; Papp at 5 h, 2 μmol/L [8]: 91 ± 11 nm/s
O=C(NCc1ccc(F)cc1F)c1cn(C2CC2)cc(O)c1=O [Compound 14]	>5.2	> 25	7	–
O=C(NCc1ccc(F)cc1F)c1c[nH]cc(O)c1=O [Compound 15]	>6.3	> 50	7	–
O=C(NCc1ccc(F)cc1F)c1cn(Cc2ccc(F)cc2)ccc1=O [Compound 17]	>7.6	> 50	5	–
CCOC(=O)c1cn(Cc2ccc(F)cc2)ccc1=O [Compound 42]	–	> 50	7	Antiviral activity/potency in words (HCMV ADCREGFP [1]): no antiviral activity
COc1cccc(N2CCN(C3=Nc4c(F)cccc4[C@H](CC(=O)O)N3c3cc(C(F)(F)F)ccc3OC)CC2)c1 [LTV, letermovir, reference compound]	–	–	–	Compound withdrawal, result in words (HCMV ADCREGFP [3]): the viral infection rebounded quickly compared to GCV
